Test results taken from ChEMBL document CHEMBL3259625 (ACS Med Chem Lett, 2014).

Columns and labels:
Trypanosoma cruzi = assay: Antitrypanosomal activity against trypomastigotes of Trypanosoma cruzi CA-I/72 infected in mouse C2C12 cells after 72 hrs; assay type: functional, organism-based; conditions: CA-I/72, C2C12, 72 h
Procedure, shortened: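 EC50 derived from dose–response curves against T. cruzi in infected mouse C2C12 myoblasts.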

[1] = (§1) Half life in human liver microsomes at 1 uM by LC-MS/MS analysis in presence of NADPH; assay type: ADME; conditions: liver microsomes
Procedure, shortened: (§2)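 Microsomal stability was measured in human, rat and mouse liver microsomes, with sunitinib run in parallel as the reference compound.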

[2] = (§3) Half life in rat liver microsomes at 1 uM by LC-MS/MS analysis in presence of NADPH; assay type: ADME; conditions: liver microsomes; procedure, shortened: as §2
[3] = (§4) Half life in mouse liver microsomes at 1 uM by LC-MS/MS analysis in presence of NADPH; assay type: ADME; conditions: liver microsomes; procedure, shortened: as §2
CYP1A2 = biological target: T1, CYP1A2 (Homo sapiens, UniProt P05177); assay: (§5) Inhibition of CYP1A2 in human liver microsomes assessed as phenacetin […] to acetaminophen at 1 uM after 10 mins in presence of NADPH; assay type: ADME; conditions: liver microsomes, probe phenacetin
T1 sequence (P05177 whole entry): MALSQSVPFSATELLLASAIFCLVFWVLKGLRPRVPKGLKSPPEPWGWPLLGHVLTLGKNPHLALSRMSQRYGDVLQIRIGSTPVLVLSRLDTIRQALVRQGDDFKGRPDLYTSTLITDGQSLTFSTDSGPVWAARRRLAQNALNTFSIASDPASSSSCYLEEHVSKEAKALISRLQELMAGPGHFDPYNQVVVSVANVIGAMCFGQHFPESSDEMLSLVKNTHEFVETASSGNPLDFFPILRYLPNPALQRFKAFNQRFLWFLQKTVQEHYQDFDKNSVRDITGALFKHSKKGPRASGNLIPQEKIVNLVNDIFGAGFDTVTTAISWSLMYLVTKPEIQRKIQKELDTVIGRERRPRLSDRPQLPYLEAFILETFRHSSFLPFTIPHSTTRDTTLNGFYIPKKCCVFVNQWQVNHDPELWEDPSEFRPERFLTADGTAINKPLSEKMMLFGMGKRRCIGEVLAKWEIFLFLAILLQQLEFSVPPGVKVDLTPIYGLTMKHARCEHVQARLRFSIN

CYP2C9 = CYP2C9 (Homo sapiens, UniProt P11712); assay: (§6) Inhibition of CYP2C9 in human liver microsomes assessed as tolbutamide hydroxylation to hydroxytolbutamide at 1 uM after 10 mins in presence of NADPH; assay type: ADME; conditions: liver microsomes, probe tolbutamide
CYP2D6 = CYP2D6 (Homo sapiens, UniProt P10635); assay: (§7) Inhibition of CYP2D6 in human liver microsomes assessed as bufuralol hydroxylation to 4'-hydroxybufuralol at 1 uM after 10 mins in presence of NADPH; assay type: ADME; conditions: liver microsomes, probe bufuralol
CYP3A4 = CYP3A4 (Homo sapiens, UniProt P08684); assay: (§8) Inhibition of CYP3A4 in human liver microsomes assessed as midazolam hydroxylation to 1'-hydroxymidazolam at 1 uM after 10 mins in presence of NADPH; assay type: ADME; conditions: liver microsomes, probe midazolam
Liver microsome [4] = assay: as §1; assay type: ADME; conditions: microsomes, 1 µM; procedure, shortened: as §2
Liver = assay: as §4; assay type: ADME; conditions: microsomes, 1 µM; procedure, shortened: as §2
Liver microsome [5] = assay: as §3; assay type: ADME; conditions: microsomes, 1 µM; procedure, shortened: as §2
Cytochrome P450 1A2 = biological target: T2, Cytochrome P450 1A2 (Homo sapiens, UniProt P05177); assay: as §5; assay type: ADME; conditions: microsomes, 10 min, 1 µM
T2 sequence (P05177 whole entry): T1 sequence (P05177 whole entry)

Cytochrome P450 2C9 = Cytochrome P450 2C9 (Homo sapiens, UniProt P11712); assay: as §6; assay type: ADME; conditions: microsomes, 10 min, 1 µM
Cytochrome P450 2D6 = Cytochrome P450 2D6 (Homo sapiens, UniProt P10635); assay: as §7; assay type: ADME; conditions: microsomes, 10 min, 1 µM
Cytochrome P450 3A4 = Cytochrome P450 3A4 (Homo sapiens, UniProt P08684); assay: as §8; assay type: ADME; conditions: microsomes, 10 min, 1 µM
Cytochrome P450 3A4, sequence (P08684 whole entry): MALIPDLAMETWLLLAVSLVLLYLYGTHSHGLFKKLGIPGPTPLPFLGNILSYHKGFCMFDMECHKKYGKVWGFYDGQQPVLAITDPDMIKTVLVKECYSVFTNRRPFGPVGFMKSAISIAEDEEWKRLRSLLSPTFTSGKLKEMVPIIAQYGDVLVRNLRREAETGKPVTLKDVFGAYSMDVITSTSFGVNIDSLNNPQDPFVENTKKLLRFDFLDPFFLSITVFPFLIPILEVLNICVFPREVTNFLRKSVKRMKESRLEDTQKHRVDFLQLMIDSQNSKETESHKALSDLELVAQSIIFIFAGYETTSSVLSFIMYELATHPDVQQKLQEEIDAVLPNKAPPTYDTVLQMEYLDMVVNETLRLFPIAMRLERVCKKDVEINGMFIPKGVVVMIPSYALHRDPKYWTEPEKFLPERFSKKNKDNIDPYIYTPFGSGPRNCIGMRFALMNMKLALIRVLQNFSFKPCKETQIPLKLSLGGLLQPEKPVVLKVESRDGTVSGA

CYP3A4, sequence (P08684 whole entry): as above
CYP2D6, sequence (P10635 whole entry): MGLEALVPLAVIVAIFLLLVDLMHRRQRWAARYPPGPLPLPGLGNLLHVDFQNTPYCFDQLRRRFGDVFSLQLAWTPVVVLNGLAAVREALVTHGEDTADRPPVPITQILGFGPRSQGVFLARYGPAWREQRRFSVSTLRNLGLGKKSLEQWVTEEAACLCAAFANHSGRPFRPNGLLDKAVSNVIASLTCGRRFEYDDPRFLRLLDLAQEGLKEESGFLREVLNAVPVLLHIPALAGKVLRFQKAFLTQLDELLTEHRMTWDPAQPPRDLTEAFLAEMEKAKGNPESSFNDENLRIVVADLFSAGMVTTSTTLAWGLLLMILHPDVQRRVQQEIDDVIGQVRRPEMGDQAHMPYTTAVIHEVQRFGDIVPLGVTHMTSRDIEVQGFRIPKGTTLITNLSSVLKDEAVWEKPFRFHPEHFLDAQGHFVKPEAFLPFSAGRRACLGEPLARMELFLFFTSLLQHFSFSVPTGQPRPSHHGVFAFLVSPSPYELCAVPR
CYP2C9, sequence (P11712 whole entry): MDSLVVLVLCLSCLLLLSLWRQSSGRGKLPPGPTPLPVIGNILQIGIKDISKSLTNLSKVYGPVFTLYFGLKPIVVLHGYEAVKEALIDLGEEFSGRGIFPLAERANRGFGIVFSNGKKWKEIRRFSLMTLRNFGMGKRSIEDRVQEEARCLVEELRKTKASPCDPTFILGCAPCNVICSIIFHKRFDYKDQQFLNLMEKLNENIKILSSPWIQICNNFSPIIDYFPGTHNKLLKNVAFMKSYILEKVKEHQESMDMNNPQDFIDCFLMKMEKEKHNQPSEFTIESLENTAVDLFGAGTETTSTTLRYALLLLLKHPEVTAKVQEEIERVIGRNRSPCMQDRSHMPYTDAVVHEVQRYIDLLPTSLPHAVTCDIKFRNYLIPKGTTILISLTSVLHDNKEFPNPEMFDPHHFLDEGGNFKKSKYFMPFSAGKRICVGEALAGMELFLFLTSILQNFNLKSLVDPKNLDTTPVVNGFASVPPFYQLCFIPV
Cytochrome P450 2D6, sequence (P10635 whole entry): as the sequence (P10635 whole entry) above
Cytochrome P450 2C9, sequence (P11712 whole entry): as the sequence (P11712 whole entry) above

Row | Structure (SMILES) | EC50 (Trypanosoma cruzi) | half-life at 1 µM [1] | half-life at 1 µM [2] | half-life at 1 µM [3] | inhibition at 10 min, 1 µM (CYP1A2) | inhibition at 10 min, 1 µM (CYP2C9) | inhibition at 10 min, 1 µM (CYP2D6) | inhibition at 10 min, 1 µM (CYP3A4) | t1/2 (Liver microsome [4]) | t1/2 (Liver) | t1/2 (Liver microsome [5]) | inhibition (INH) (Cytochrome P450 1A2) | inhibition (INH) (Cytochrome P450 2C9) | inhibition (INH) (Cytochrome P450 2D6) | inhibition (INH) (Cytochrome P450 3A4)
1 | O=C(N[C@H](Cc1c[nH]c2ccccc12)C(=O)Nc1ccncc1)c1ccc(-c2ccc(OCc3ccc(F)cc3F)c(F)c2)cc1F | 0.6 nM | 25 min | 30 min | 34 min | -9% | 84% | 21% | 38% | – | – | – | – | – | – | –
2 | O=C(N[C@H](Cc1c[nH]c2ccccc12)C(=O)Nc1ccncc1)c1ccc(-c2ccc(F)c(F)c2)cc1F | – | – | – | – | – | – | – | – | 18 min | 39 min | – | – | – | – | –
3 | O=C(N[C@H](Cc1c[nH]c2ccccc12)C(=O)Nc1ccncc1)c1ccc(-c2ccc(OCc3ccc(F)cc3)c(C(F)(F)F)c2)cc1F | 9.2 nM | 29 min | 53 min | 51 min | -26% | 41% | -17% | 15% | – | – | – | – | – | – | –

Further lines, results first:

Row | EC50 (Trypanosoma cruzi) | half-life at 1 µM [1] | half-life at 1 µM [2] | half-life at 1 µM [3] | inhibition at 10 min, 1 µM (CYP1A2) | inhibition at 10 min, 1 µM (CYP2C9) | inhibition at 10 min, 1 µM (CYP2D6) | inhibition at 10 min, 1 µM (CYP3A4) | t1/2 (Liver microsome [4]) | t1/2 (Liver) | t1/2 (Liver microsome [5]) | inhibition (INH) (Cytochrome P450 1A2) | inhibition (INH) (Cytochrome P450 2C9) | inhibition (INH) (Cytochrome P450 2D6) | inhibition (INH) (Cytochrome P450 3A4) | Structure (SMILES)
4 | 2.9 nM | 45 min | 39 min | 69 min | -4% | 92% | 27% | 24% | – | – | – | – | – | – | – | O=C(N[C@H](Cc1c[nH]c2ccccc12)C(=O)Nc1ccncc1)c1ccc(-c2ccc(C(F)(F)F)c(F)c2)cc1F
5 | – | – | 20 min | – | – | – | – | – | 18 min | 27 min | – | – | – | – | – | O=C(N[C@H](Cc1c[nH]c2ccccc12)C(=O)Nc1ccncc1)c1ccc(-c2cccc(F)c2)cc1F
6 | 0.47 nM | 8 min | 24 min | 11 min | 10% | 96% | 74% | 86% | – | – | – | – | – | – | – | O=C(N[C@H](Cc1c[nH]c2ccccc12)C(=O)Nc1ccncc1)c1ccc(N2CCN(c3cccc(C(F)(F)F)c3)CC2)cc1F
7 | 1.3 nM | – | – | – | – | – | – | – | 17 min | – | 17 min | 3% | 92% | 47% | 74% | O=C(N[C@H](Cc1c[nH]c2ccccc12)C(=O)Nc1ccncc1)c1ccc(-c2cc(F)ccc2F)cc1F
